# Source: ChEMBL document CHEMBL3045217, “Factors affecting the synergy of thiabendazole, sodium bicarbonate, and heat to control postharvest green mold of citrus fruit” (J Agric Food Chem, 2008)
# Assays:
# Penicillium digitatum [1] = assay: Fungicidal activity against Penicillium digitatum infected Valenica oranges assessed as fruit weight loss at 400 mg/L treated for 1 min at 40 degC postharvest at 20 hr after fungal conidial inoculation measured after 7 days of storage at 17 degC (water Rvb = 3.42%); format: functional
# Cuticular wax [2] = assay: Drug residues in Citrus sinensis cvs. Salustiana (Salustiana oranges) cuticular wax at 600 mg/L treated for 3 min at 20 degC postharvest measured after overnight incubation at 17 degC by GC analysis; format: ADME; conditions: 0.05 h
# How it was run: (§1)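 'Salustiana' oranges were washed with water and air-dried. They were dipped 1 or 3 min in TBZ 600 mg/L at 20 or 50 °C, or 1 min in TBZ 600 mg/L plus 2% SBC at 20 °C, then dried overnight at 17 °C in the dark. Surface residue was taken by water extraction and wax residue by chloroform extraction. Inner residue was measured in fruit after both extractions. Extracts were dried under N2, taken up in acetone and analysed by GC. Values are mg/kg on a whole-fruit basis.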
# Fruit [3] = assay: Drug residues in Citrus sinensis cvs. Valencia late (Valencia oranges) at 200 mg/L treated for 1 min at 50 degC postharvest measured after 10 days of storage at 17 degC by GC analysis; format: ADME
# How it was run: (§2)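 'Valencia' oranges were dipped 1 min in TBZ at 600 mg/L (20 °C, ±0.5, 1 or 2% wt/vol SBC), 400 mg/L (40 °C, ±SBC) or 200 mg/L (50 °C, alone), then air-dried. They were sampled at 0, 10 and 20 days at 17 °C. Peel of five fruit was frozen, and 5 g of homogenate was extracted with ethyl acetate/hexane (1/1) plus NaCl. The extract was dried under N2, taken up in acetone and analysed by GC. Results are mg/kg on a whole-fruit basis.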
# Penicillium digitatum [4] = assay: Fungicidal activity against Penicillium digitatum infected Valenica oranges assessed as fruit weight loss at 400 mg/L treated for 1 min at 40 degC postharvest at 20 hr after fungal conidial inoculation measured after 21 days of storage at 17 degC in presence of 0.5% SBC (water Rvb = 11.43%); format: functional
# Cuticular wax [5] = assay: Drug residues in Citrus sinensis cvs. Salustiana (Salustiana oranges) cuticular wax at 600 mg/L treated for 3 min at 50 degC postharvest measured after overnight incubation at 17 degC by GC analysis; format: ADME; conditions: 0.05 h; how it was run: as §1
# Penicillium digitatum [6] = assay: Fungicidal activity against Penicillium digitatum infected Valenica oranges assessed as fruit weight loss at 400 mg/L treated for 1 min at 40 degC postharvest at 20 hr after fungal conidial inoculation measured after 7 days of storage at 17 degC in presence of 1% SBC (water Rvb = 4.49%); format: functional
# Penicillium digitatum [7] = assay: Fungicidal activity against TBZ-resistant Penicillium digitatum infected Nova mandarins assessed as postharvest green mold incidence at 200 mg/L treated for 1 min at 50 degC at 20 hr after fungal conidial inoculation measured after 5 days of storage at 20 degC (water Rvb = 95.0%); format: functional
# Penicillium digitatum [8] = assay: Fungicidal activity against Penicillium digitatum infected Valenica oranges assessed as fruit weight loss at 600 mg/L treated for 1 min at 20 degC postharvest at 20 hr after fungal conidial inoculation measured after 21 days of storage at 17 degC in presence of 0.5% SBC (water Rvb = 10.79%); format: functional
# Penicillium digitatum [9] = assay: (§3) Fungicidal activity against TBZ-resistant Penicillium digitatum infected Nova mandarins assessed as postharvest green mold incidence at 600 mg/L treated for 1 min at 20 degC at 20 hr after fungal conidial inoculation measured after 5 days of storage at 20 degC in presence of 0.5% SBC (water Rvb = 86.7%); format: functional
# Penicillium digitatum [10] = assay: as §3, with “incidence at 400 mg/L treated” for “incidence at 600 mg/L treated”, “min at 40 degC at” for “min at 20 degC at”, “Rvb = 83.3%)” for “Rvb = 86.7%)”; format: functional
# Penicillium digitatum [11] = assay: Fungicidal activity against Penicillium digitatum infected Valenica oranges assessed as fruit weight loss at 600 mg/L treated for 1 min at 20 degC postharvest at 20 hr after fungal conidial inoculation measured after 14 days of storage at 17 degC in presence of 2% SBC (water Rvb = 8.02%); format: functional
# Penicillium digitatum [12] = assay: (§4) Fungicidal activity against TBZ-sensitive Penicillium digitatum infected Nova mandarins assessed as postharvest green mold incidence at 400 mg/L treated for 1 min at 40 degC at 20 hr after fungal conidial inoculation measured after 5 days of storage at 20 degC in presence of 2% SBC (water Rvb = 88.3%); format: functional
# How it was run: (§5)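 Fruit were surface-disinfected in 1 g/L hypochlorite for 30 s, rinsed, dried, then wounded twice equatorially (2 mm × 2 mm rod). Inoculation was a 1 min dip in P. digitatum conidia, 1 × 10^5 conidia/mL final. Fruit were held 20 h at 20 °C and 90% RH, dipped 1 min (SBC wt/vol), and air-dried. Storage was 20 °C, 90% RH. Decay incidence (% fruit with lesions) was scored at 5 d for mandarins and 7 d for oranges. Three replicates of 40 fruit were used; arcsin-transformed data were compared by LSD, p ≤ 0.05.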
# Fruit [13] = assay: Drug residues in Citrus sinensis cvs. Valencia late (Valencia oranges) at 400 mg/L treated for 1 min at 40 degC postharvest measured after 10 days of storage at 17 degC by GC analysis; format: ADME; how it was run: as §2
# Fruit [14] = assay: Total drug residues in Citrus sinensis cvs. Salustiana (Salustiana oranges) fruit at 600 mg/L treated for 3 min at 50 degC postharvest measured after overnight incubation at 17 degC by GC analysis; format: ADME; conditions: 0.05 h
# How it was run: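 'Salustiana' oranges were water-washed, dried, dipped, then dried overnight at 17 °C in the dark. Unextracted fruit were used for total residues. Peel from five oranges was frozen at -18 °C. 5 g homogenized peel was extracted with 10 mL ethyl acetate/hexane (1/1) plus 2 g NaCl, shaken 30 min, then 1 mL of organic layer was dried under N2, redissolved in acetone, and run by GC without cleanup. Results are on a whole-fruit basis.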
# Fruit [15] = assay: Drug residues in Citrus sinensis cvs. Valencia late (Valencia oranges) at 400 mg/L treated for 1 min at 40 degC postharvest measured after 20 days of storage at 17 degC in presence of 1% SBC by GC analysis; format: ADME; how it was run: as §2
# Penicillium digitatum [16] = assay: Fungicidal activity against Penicillium digitatum infected Valenica oranges assessed as fruit weight loss at 400 mg/L treated for 1 min at 40 degC postharvest at 20 hr after fungal conidial inoculation measured after 7 days of storage at 17 degC in presence of 0.5% SBC (water Rvb = 4.07%); format: functional
# Fruit [17] = assay: Drug residues in Citrus sinensis cvs. Valencia late (Valencia oranges) at 400 mg/L treated for 1 min at 40 degC postharvest measured after 20 days of storage at 17 degC in presence of 2% SBC by GC analysis; format: ADME; how it was run: as §2
# Fruit [18] = assay: Drug residues in Citrus sinensis cvs. Valencia late (Valencia oranges) at 600 mg/L treated for 1 min at 20 degC postharvest measured immediately post-drug treatment in presence of 0.5% SBC by GC analysis; format: ADME; how it was run: as §2
# Fruit [19] = assay: Drug residues in Citrus sinensis cvs. Valencia late (Valencia oranges) at 600 mg/L treated for 1 min at 20 degC postharvest measured after 10 days of storage at 17 degC in presence of 1% SBC by GC analysis; format: ADME; how it was run: as §2
# Penicillium digitatum [20] = assay: as §4, with “Valencia oranges” for “Nova mandarins”, “7” for “5”, “1%” for “2%”, “29.2%)” for “88.3%)”; format: functional; how it was run: as §5
# Penicillium digitatum [21] = assay: as §3, with “Valencia oranges” for “Nova mandarins”, “7” for “5”, “2%” for “0.5%”, “40.0%)” for “86.7%)”; format: functional
structure (smiles),measurement,setting,value
c1ccc2[nH]c(-c3cscn3)nc2c1 [THIABENDAZOLE],Activity,Penicillium digitatum [1],3.22%
same,Drug uptake,Cuticular wax [2],0.11 mg/kg
same,Drug uptake,Fruit [3],0.43 mg/kg
same,Activity,Penicillium digitatum [4],12.23%
same,Drug uptake,Cuticular wax [5],0.48 mg/kg
same,Activity,Penicillium digitatum [6],3.98%
same,Activity,Penicillium digitatum [7],65%
same,Activity,Penicillium digitatum [8],11.84%
same,Activity,Penicillium digitatum [9],93.3%
same,Activity,Penicillium digitatum [10],70%
same,Activity,Penicillium digitatum [11],9.38%
same,Activity,Penicillium digitatum [12],3.3%
same,Drug uptake,Fruit [13],0.89 mg/kg
same,Drug uptake,Fruit [14],1.6 mg/kg
same,Drug uptake,Fruit [15],0.71 mg/kg
same,Activity,Penicillium digitatum [16],4.23%
same,Drug uptake,Fruit [17],0.58 mg/kg
same,Drug uptake,Fruit [18],1.25 mg/kg
same,Drug uptake,Fruit [19],1.45 mg/kg
same,Activity,Penicillium digitatum [20],5%
same,Activity,Penicillium digitatum [21],21.7%
